# According to ChEMBL document CHEMBL1125464, “1,3,6-trisubstituted indoles as peptidoleukotriene antagonists: benefits of a second, polar, pyrrole substituent” (J Med Chem, 1992):
# Tests used:
# Cavia porcellus [1] = organism: Cavia porcellus; assay: Inhibition of LTE4 (8 nM) induced contraction of guinea pig tracheal spirals at a concentration of 0.5 uM; NS=not statistically significant; assay type: functional; conditions: Trachea
# Outline: (§1)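 Paired tracheal spirals at 37 °C in Krebs gassed with 95% O2/5% CO2 under 2 g tension, given repeated LTE4 challenges of 10 min. Compound or vehicle added 10 min before a third challenge. % inhibition = (2nd − 3rd response)/2nd × 100, corrected by subtracting the vehicle value. Paired t test, n ≥ 4.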
# Cavia porcellus [2] = organism: Cavia porcellus; assay: Inhibition of LTE4 (8 nM) induced contraction of guinea pig tracheal spirals at a concentration of 3.3 uM; assay type: functional, Trachea; outline: as §1
# Cavia porcellus [3] = organism: Cavia porcellus; assay: Dissociation constant on guinea pig tracheal spirals utilizing LTE4 as agonist; conditions: Trachea
# Cavia porcellus [4] = organism: Cavia porcellus; assay: Compound was evaluated for the displacement of [3H]LTD4 on guinea pig lung parenchymal membranes; set-up: species or system Lung parenchyma
# Outline: (§2)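 Membranes from perfused lungs of male Hartley guinea pigs (300-400 g) in PIPES pH 7.5 with 10 mM CaCl2, 10 mM MgCl2, 2 mM cysteine and 2 mM glycine. 1 nM 3H-LTD4 at 22 °C for 30 min; nonspecific binding with 2 uM LTD4. Filtration, then scintillation counting. IC50 by nonlinear least squares, Ki by Cheng-Prusoff; mean of two experiments in duplicate.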
# [5] = Negative logarithm of the molar dissociation constant; assay type: ADME
# Outline: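 Paired guinea pig tracheal spirals at 37 °C in Krebs gassed with 95% O2/5% CO2, 2 g resting tension. Responses expressed relative to 30 uM carbachol. Antagonist or vehicle preincubated 30 min, then cumulative LTE4 concentration-response curves, one per tissue. EC50 by linear regression; KB = [antagonist]/(dose ratio − 1), per Furchgott.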
# Cavia porcellus [6] = organism: Cavia porcellus; assay: Inhibition of LTE4 (8 nM) induced contraction of guinea pig tracheal spirals at a concentration of 10 nM; assay type: functional, Trachea; outline: as §1
# Cavia porcellus [7] = assay: Protection of conscious guinea pig lung function was determined by comparison of time required for the challenged animals to exhibit labored abdominal breathing after oral dose of 30 uM/kg; assay type: functional
# Outline: (§3)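 Conscious guinea pigs pretreated with indomethacin (10 mg/kg ip) and propranolol (5 mg/kg ip). Compound in PEG400 (<10% v/v)/PBS given orally 180 min before a challenge of up to 5 min with aerosolized 60 uM LTD4. Time to abdominal dyspnea scored blind. % protection is taken against vehicle controls; no end point by 300 s counts as 100%. Unpaired t test.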
# Cavia porcellus [8] = organism: Cavia porcellus; assay: Inhibition of LTE4 (8 nM) induced contraction of guinea pig tracheal spirals at a concentration of 1 nM; assay type: functional, Trachea; outline: as §1
# Cavia porcellus [9] = organism: Cavia porcellus; assay: Inhibition constant for the displacement of [3H]LTD4 on guinea pig lung parenchymal membranes; set-up: species or system Lung parenchyma; outline: as §2
# Cavia porcellus [10] = assay: Protection of conscious guinea pig lung function was determined by comparison of time required for the challenged animals to exhibit labored abdominal breathing after oral dose of 1 uM/kg; assay type: functional; outline: as §3
# Cavia porcellus [11] = assay: Protection of conscious guinea pig lung function was determined by comparison of time required for the challenged animals to exhibit labored abdominal breathing after oral dose of 10 uM/kg; assay type: functional; outline: as §3
# Cavia porcellus [12] = organism: Cavia porcellus; assay: Inhibition of LTE4 (8 nM) induced contraction of guinea pig tracheal spirals at a concentration of 100 nM; assay type: functional, Trachea; outline: as §1
# Cavia porcellus [13] = organism: Cavia porcellus; assay: Inhibition of LTE4 (8 nM) induced contraction of guinea pig tracheal spirals at a concentration of 10 uM; assay type: functional, Trachea; outline: as §1
# Cavia porcellus [14] = assay: Protection of conscious guinea pig lung function was determined by comparison of time required for the challenged animals to exhibit labored abdominal breathing after oral dose of 3 uM/kg; assay type: functional; outline: as §3
# Cavia porcellus [15] = organism: Cavia porcellus; assay: Inhibition of LTE4 (8 nM) induced contraction of guinea pig tracheal spirals at a concentration of 0.1 uM; assay type: functional, Trachea; outline: as §1
# Cavia porcellus [16] = organism: Cavia porcellus; assay: Inhibition of LTE4 (8 nM) induced contraction of guinea pig tracheal spirals at a concentration of 0.33 uM; assay type: functional, Trachea; outline: as §1
# Cavia porcellus [17] = organism: Cavia porcellus; assay: Inhibition of LTE4 (8 nM) induced contraction of guinea pig tracheal spirals at a concentration of 3.3 uM; NS=not statistically significant; assay type: functional; conditions: Trachea; outline: as §1
smiles,measurement,setting,value
CCCCOC(=O)Nc1ccc2c(C)c(C)n(Cc3ccc(C(=O)O)cc3OC)c2c1,NS,Cavia porcellus [1],not statistically significant
same,Inhibition,Cavia porcellus [2],81%
COc1cc(C(=O)NS(=O)(=O)c2ccccc2C)ccc1Cc1cn(C(C)C(=O)N(C)C)c2ccc(C(=O)NCC3CCCC3)cc12 (centres undefined),Kb,Cavia porcellus [3],12.1 nM
CCCCOC(=O)Nc1ccc2cc(C)n(Cc3ccc(C(=O)O)cc3OC)c2c1,Inhibition,Cavia porcellus [2],41%
CCN(CC)C(=O)CCc1cn(Cc2ccc(C(=O)NS(=O)(=O)c3ccccc3C)cc2OC)c2cc(C(=O)NCC3CCCC3)ccc12,Ki,Cavia porcellus [4],0.54 nM
COc1cc(C(=O)NS(=O)(=O)c2ccccc2C)ccc1Cc1cn(C)c2ccc(NC(=O)CC3CCCC3)cc12,Ki,Cavia porcellus [4],0.3 nM
same,Kb,Cavia porcellus [3],0.245 nM
CCCn1cc(Cc2ccc(C(=O)NS(=O)(=O)c3ccccc3)cc2OC)c2cc(NC(=O)OC3CCCC3)ccc21,pKB,[5],8.44
COc1cc(C(=O)NS(=O)(=O)c2ccccc2C)ccc1Cc1cn(C)c2ccc(C(=O)NCC3CCCC3)cc12,Ki,Cavia porcellus [4],3.21 nM
same,Inhibition,Cavia porcellus [6],36%
same,Kb,Cavia porcellus [3],4.28 nM
COc1cc(C(=O)O)ccc1Cc1cn(C2CCCC2)c2ccc(NC(=O)OC3CCCC3)cc12,pKB,[5],7.67
CNC(=O)CCc1cn(Cc2ccc(C(=O)NS(=O)(=O)c3ccccc3C)cc2OC)c2cc(C(=O)NCC3CCCC3)ccc12,Protection,Cavia porcellus [7],44%
same,Inhibition,Cavia porcellus [8],57%
same,Ki,Cavia porcellus [9],1.53 nM
same,Kb,Cavia porcellus [3],0.399 nM
COc1cc(C(=O)NS(=O)(=O)c2ccccc2C)ccc1Cn1ccc2ccc(NC(=O)CC3CCCC3)cc21,Protection,Cavia porcellus [10],40%
same,Kb,Cavia porcellus [3],0.106 nM
COc1cc(C(=O)NS(=O)(=O)c2ccccc2C)ccc1Cc1nn(C)c2ccc(C(=O)NCC3CCCC3)cc12,Ki,Cavia porcellus [4],1.87 nM
COc1cc(C(=O)NS(=O)(=O)c2ccccc2)ccc1Cc1c[nH]c2ccc(NC(=O)OC3CCCC3)cc12,pKB,[5],9.84
CCN(CC)C(=O)CCn1cc(Cc2ccc(C(=O)NS(=O)(=O)c3ccccc3C)cc2OC)c2cc(C(=O)NCC3CCCC3)ccc21,Ki,Cavia porcellus [4],0.43 nM
COc1cc(C(=O)NS(=O)(=O)c2ccccc2C)ccc1Cn1cc(CCC(=O)N2CCC(C)(C)CC2)c2ccc(C(=O)NCC3CCCC3)cc21,Kb,Cavia porcellus [3],4.45 nM
COc1cc(C(=O)NS(=O)(=O)c2ccccc2)ccc1Cn1c2c(c3ccc(NC(=O)CC4CCCC4)cc31)CCCC2,Kb,Cavia porcellus [3],7.73 nM
COC(=O)CCc1cn(Cc2ccc(C(=O)NS(=O)(=O)c3ccccc3)cc2OC)c2cc(NC(=O)CC3CCCC3)ccc12,Protection,Cavia porcellus [11],63%
same,Kb,Cavia porcellus [3],0.273 nM
COc1cc(C(=O)NS(=O)(=O)c2ccccc2)ccc1Cn1cc(CCC(=O)O)c2ccc(NC(=O)CC3CCCC3)cc21,Protection,Cavia porcellus [11],35%
same,Kb,Cavia porcellus [3],0.0731 nM
COc1cc(C(=O)NS(=O)(=O)c2ccccc2C)ccc1Cn1ccc2ccc(OCCC3CCCC3)cc21,Inhibition,Cavia porcellus [12],21%
COc1cc(C(=O)NS(=O)(=O)c2ccccc2C)ccc1Cn1cc(CC(C)C(=O)N(C)C)c2ccc(C(=O)NCC3CCCC3)cc21 (centres undefined),Ki,Cavia porcellus [4],2.32 nM
same,Protection,Cavia porcellus [11],37%
same,Kb,Cavia porcellus [3],0.65 nM
COc1cc(C(=O)O)ccc1Cc1nn(C)c2ccc(C(=O)NCC3CCCC3)cc12,Inhibition,Cavia porcellus [2],37%
COc1cc(C(=O)O)ccc1Cn1ccc2ccc(OCCC3CCCC3)cc21,Inhibition,Cavia porcellus [13],75%
COc1cc(C(=O)NS(=O)(=O)c2ccccc2C)ccc1Cn1cc(C)c2ccc(C(=O)NCC3CCCC3)cc21,Ki,Cavia porcellus [4],9.89 nM
COc1cc(C(=O)NS(=O)(=O)c2ccccc2C)ccc1Cn1cc(CCC(=O)N2CCOCC2)c2ccc(C(=O)NCC3CCCC3)cc21,Protection,Cavia porcellus [11],53%
same,Kb,Cavia porcellus [3],0.289 nM
COc1cc(C(=O)NS(=O)(=O)c2ccccc2C)ccc1Cn1cc(CCC(=O)N2CCCC2)c2ccc(C(=O)NCC3CCCC3)cc21,Protection,Cavia porcellus [14],49%
COc1cc(C(=O)O)ccc1Cn1ccc2ccc(C(=O)NCC3CCCC3)cc21,Inhibition,Cavia porcellus [2],45%
CCCC(=O)c1cn(Cc2ccc(C(=O)NS(=O)(=O)c3ccccc3)cc2OC)c2cc(NC(=O)CC3CCCC3)ccc12,Kb,Cavia porcellus [3],0.496 nM
COc1cc(C(=O)O)ccc1Cn1cc(Cl)c2ccc(NC(=O)OC3CCCC3)cc21,Inhibition,Cavia porcellus [15],41%
COc1cc(C(=O)O)ccc1Cn1ccc2ccc(NC(=O)CC3CCCC3)cc21,Inhibition,Cavia porcellus [15],34%
same,Kb,Cavia porcellus [3],20.7 nM
COc1cc(C(=O)O)ccc1Cc1cn(C)c2ccc(NC(=O)CC3CCCC3)cc12,Inhibition,Cavia porcellus [15],94%
COc1cc(C(=O)NS(=O)(=O)c2ccccc2)ccc1Cn1cc(CCC(N)=O)c2ccc(OCCC3CCCC3)cc21,Inhibition,Cavia porcellus [6],29%
same,Kb,Cavia porcellus [3],10.3 nM
COc1cc(C(=O)O)ccc1Cc1cn(C)c2ccc(NC(=O)OC3CCCC3)cc12,pKB,[5],7.84
COc1cc(C(=O)O)ccc1Cn1cc(C)c2ccc(NC(=O)CC3CCCC3)cc21,Inhibition,Cavia porcellus [15],59%
COc1cc(C(=O)O)ccc1Cn1ccc2ccc(C(=O)OCC3CCCC3)cc21,Inhibition,Cavia porcellus [2],10%
same,Inhibition,Cavia porcellus [13],74%
COc1cc(C(=O)NS(=O)(=O)c2ccccc2)ccc1Cc1cn(C)c2ccc(NC(=O)OC3CCCC3)cc12,pKB,[5],9.69
COc1cc(C(=O)NS(=O)(=O)c2ccccc2)ccc1Cn1ccc2ccc(NC(=O)CC3CCCC3)cc21,Protection,Cavia porcellus [7],43%
same,Kb,Cavia porcellus [3],0.243 nM
CCCC(=O)c1cn(Cc2ccc(C(=O)O)cc2OC)c2cc(NC(=O)CC3CCCC3)ccc12,Inhibition,Cavia porcellus [15],96%
COc1cc(C(=O)O)ccc1Cn1cc(C(C)=O)c2ccc(NC(=O)OC3CCCC3)cc21,Inhibition,Cavia porcellus [15],83%
COc1cc(C(=O)NS(=O)(=O)c2ccccc2)ccc1Cc1cn(C2CCCC2)c2ccc(NC(=O)OC3CCCC3)cc12,pKB,[5],7.84
CCN(CC)C(=O)/C=C/c1cn(Cc2ccc(C(=O)NS(=O)(=O)c3ccccc3C)cc2OC)c2cc(C(=O)NCC3CCCC3)ccc12,Ki,Cavia porcellus [4],4.9 nM
CCCCOC(=O)Nc1ccc2c(Cl)cn(Cc3ccc(C(=O)O)cc3OC)c2c1,Inhibition,Cavia porcellus [16],52%
same,Kb,Cavia porcellus [3],92.7 nM
CCCCOC(=O)Nc1ccc2c(Br)c(Br)n(Cc3ccc(C(=O)O)cc3OC)c2c1,NS,Cavia porcellus [17],not statistically significant
CNC(=O)CCc1cn(Cc2ccc(C(=O)NS(=O)(=O)c3ccccc3)cc2OC)c2cc(NC(=O)CC3CCCC3)ccc12,Protection,Cavia porcellus [11],74%
same,Kb,Cavia porcellus [3],0.0197 nM
CCCn1cc(Cc2ccc(C(=O)O)cc2OC)c2cc(NC(=O)OC3CCCC3)ccc21,pKB,[5],7.72
COc1cc(C(=O)NS(=O)(=O)c2ccccc2C)ccc1Cn1cc(CCC(N)=O)c2ccc(NC(=O)CC3CCCC3)cc21,Protection,Cavia porcellus [14],63%
same,Kb,Cavia porcellus [3],0.095 nM
COc1cc(C(=O)O)ccc1Cn1ccc2ccc(NC(=O)OC3CCCC3)cc21,Inhibition,Cavia porcellus [15],61%
same,Kb,Cavia porcellus [3],15.7 nM
COc1cc(C(=O)NS(=O)(=O)c2ccccc2)ccc1Cn1cc(C(C)=O)c2ccc(NC(=O)OC3CCCC3)cc21,Kb,Cavia porcellus [3],0.123 nM
COc1cc(C(=O)O)ccc1Cn1cc(C)c2ccc(C(=O)NCC3CCCC3)cc21,NS,Cavia porcellus [17],not statistically significant
COc1cc(C(=O)O)ccc1Cc1c[nH]c2ccc(NC(=O)OC3CCCC3)cc12,pKB,[5],7.32
COc1cc(C(=O)NS(=O)(=O)c2ccccc2)ccc1Cn1ccc2ccc(NC(=O)OC3CCCC3)cc21,Kb,Cavia porcellus [3],0.29 nM
COc1cc(C(=O)NS(=O)(=O)c2ccccc2)ccc1Cn1cc(Cl)c2ccc(NC(=O)OC3CCCC3)cc21,Kb,Cavia porcellus [3],0.718 nM
COc1cc(C(=O)NS(=O)(=O)c2ccccc2)ccc1Cn1ccc2ccc(C(=O)NCC3CCCC3)cc21,Inhibition,Cavia porcellus [12],46%
same,Ki,Cavia porcellus [9],86.8 nM
same,Kb,Cavia porcellus [3],14.2 nM
